# Legend:
# [1] = Hyperprolactinemia in patients referred to a tertiary care hospital; format: in vivo, human; conditions: for drug-induced hyperprolactinemia with prolactin levels less than 100 ng/ml: number of cases / drug-induced hyperprolactinemia with prolactin levels greater than 100 ng/ml: number of cases: 11 drug-induced cases among 58
# [2] = Etiological profile of hyperprolactinemia, Endocrine OPD; format: in vivo, human; conditions: 50 subjects with hyperprolactinemia; use of drugs 56% of etiologies; Domperidone with and without PPI
# [3] = format: in vivo, human
# Case: hypomagnesemia = format: in vivo, human; conditions: single child, Tab. MgO 200mg TID
# [4] = Case: Chiari Frommel syndrome treated with bromocriptine; format: in vivo, human; conditions: single patient, 2.5mg for one month
# [5] = Case: ACTH and prolactin co-secreting pituitary adenoma treated with cabergoline; format: in vivo, human; conditions: single patient
# [6] = Giant prolactinoma case series, response to cabergoline; format: in vivo, human; conditions: follow-up MRI in 17 patients
# Method in brief: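 Patients with giant prolactinoma all received cabergoline, dose range 0.5-7 mg/week, over a mean follow-up of 11.78 ± 14.89 months. Tumour shrinkage was judged against the baseline maximum tumour dimension on follow-up MRI, which was available for 17 patients.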
# [7] = Case: cabozantinib for metastatic MTC; format: in vivo, human; conditions: single patient
# [8] = ref not given, cited from earlier work
# [9] = Case: diazoxide in Prader-Willi Syndrome; format: in vivo, human; conditions: child with PWS
# [10] = format: in vivo, human; remark: listed apart in the source
# Method in brief: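 Observational study of 167 diabetic outpatients seen January–June 2023. All had HbA1c, FPG and PPG uncontrolled on two or three oral hypoglycaemic agents and were unwilling to start insulin. Imeglimin was added as the third or fourth agent, and FPG, PPG, HbA1c and adverse effects were recorded afterwards.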
# [11] = format: in vivo, human; conditions: orlistat 120 mg thrice daily, mean [SD]
# [12] = Orlistat vs orlistat + resveratrol in overweight/obese subjects, 12 weeks; format: in vivo, human
# [13] = Semaglutide in type 2 diabetes, cross sectional study; format: in vivo, human; conditions: Likert 5-point scale
# [14] = Case: nivolumab induced endocrine dysfunction; format: in vivo, human; conditions: single patient, 240 mg fortnightly, after 10 cycles
# [15] = Case series: immune check point inhibitor induced endocrine dysfunction; format: in vivo, human; conditions: series of ten patients with IRAE
# [16] = Case: growth hormone therapy in short stature with Crohn's disease; format: in vivo, human; conditions: single patient
# [17] = fulminant hepatic failure, fatal
# [18] = last Ketoconazole dose the night before surgery, isoflurane anaesthesia
# [19] = single patient on Ketoconazole 1200 mg/day and spironolactone 200 mg/day
compound,measurement,setting,value
O=c1[nH]c2ccccc2n1CCCN1CCC(n2c(=O)[nH]c3cc(Cl)ccc32)CC1 [Domperidone],drug-induced hyperprolactinemia with prolactin levels less than 100 ng/ml: number of cases,[1],3 cases
same,Among the drugs causing hyperprolactinemia: share of cases,[2],53.57%
CC(=O)N1CCN(c2ccc(OCC3COC(Cn4ccnc4)(c4ccc(Cl)cc4Cl)O3)cc2)CC1 (centres unmarked) [Ketoconazole],"ALT, 5th post operative day",[3]; [17],5053 U/L
same,"AST, 5th post operative day",[3]; [17],7844 L⁻¹
same,"GGT, 5th post operative day",[3]; [17],207 U/L
same,"INR, 5th post operative day",[3]; [17],> 11
same,"PT, 5th post operative day",[3]; [17],> 120 s
same,"aPTT, 5th post operative day",[3]; [17],> 180 s
same,"ALT, 4th post operative day",[3]; [18],433 U/L
same,"AST, 4th post operative day",[3]; [18],370 U/L
same,"GGT, 4th post operative day",[3]; [18],233 U/L
same,ALT before the surgery,[3]; [19],30 IU/ml
same,AST before the surgery,[3]; [19],27 IU/ml
[O]=[Mg] [MgO],calcium on treatment,Case: hypomagnesemia,9.2 mg/dL
same,Serum Magnesium on treatment,Case: hypomagnesemia; at presentation 0.4mg/dl,1.2 mg/dL
Cc1cc2c(s1)Nc1ccccc1N=C2N1CCN(C)CC1 [Olanzapine],Among the drugs causing hyperprolactinemia: share of cases,[2],3.57%
Cc1nc2n(c(=O)c1CCN1CCC(c3noc4cc(F)ccc34)CC1)CCCC2 [Risperidone],drug-induced hyperprolactinemia with prolactin levels greater than 100 ng/ml: number of cases,[1],1 cases
same,drug-induced hyperprolactinemia with prolactin levels less than 100 ng/ml: number of cases,[1],1 cases
same,Among the drugs causing hyperprolactinemia: share of cases,[2],7.14%
CN[C@H]1CC[C@@H](c2ccc(Cl)c(Cl)c2)c2ccccc21 [Sertraline],Among the drugs causing hyperprolactinemia: share of cases,[2],3.57%
CC(C)C[C@H]1C(=O)N2CCC[C@H]2[C@]2(O)O[C@](NC(=O)[C@@H]3C=C4c5cccc6[nH]c(Br)c(c56)C[C@H]4N(C)C3)(C(C)C)C(=O)N12 [bromocriptine],effect on galactorrhea,[4],Milk secretion was slowed down
C=CCN1C[C@H](C(=O)N(CCCN(C)C)C(=O)NCC)C[C@@H]2c3cccc4[nH]cc(c34)C[C@H]21 [cabergoline],outcome at increased dose,[5]; cabergoline 2mg/week,developed adrenal insufficiency
same,Follow up prolactin,"[5]; on cabergoline 0.5mg/week, before dose increase",15737 miu/l
same,Stimulated cortisol,[5]; post 3 days of cabergoline 0.5mg/week,535 nmol/L
same,8am cortisol,"[5]; post 3 days of cabergoline 0.5mg/week, before 525nmol/l",132 nmol/L
same,Prolactin,"[5]; post 3 days of cabergoline 0.5mg/week, before 20982miu/l",9215 miu/l
same,"Tumor shrinkage <50%, share of patients",[6]; 2 patients,11.76%
same,"disappearance of radiologically detectable tumor, share of patients",[6]; 2 patients,11.76%
same,"Tumor shrinkage of >50% from the baseline, share of patients",[6]; 13 patients,76.47%
COc1cc2nccc(Oc3ccc(NC(=O)C4(C(=O)Nc5ccc(F)cc5)CC4)cc3)c2cc1OC [cabozantinib],response of metastatic MTC,[7],good response
same,tolerability,[7],stopped due to side effects
COc1cc(CNC(=O)CCCC/C=C/C(C)C)ccc1O [capsaicin],"pain control, capsaicin lotion compared with placebo","[8]; analysis on treatment intention, all pain measures",insignificant improvement in pain control
same,"pain relief, topical capsaicin cream […], multicenter controlled trial","[8]; initial results, vs placebo",more relief of the pain associated with diabetic neuropathy than placebo
same,"tolerability, capsaicin […] cream",[8]; may lead to withdrawal from the study,"local skin irritation, which is often mild and transient"
same,"pain relief, capsaicin […] cream applied to the painful area",[8]; painful diabetic neuropathy,significant pain relief
same,"pain relief, topical capsaicin […] for four to six weeks",[8],either complete or significant relief
CC1=NS(=O)(=O)c2cc(Cl)ccc2N1 [diazoxide],tolerability,[9]; 3 mg/kg/d,well tolerated
same,effect on hyperphagia,"[9]; 3 mg/kg/d in two divided doses, after 3 weeks",perceptible reduction in hyperphagia
C[C@H]1N=C(N(C)C)N=C(N)N1 [imeglimin],most common adverse effect,[10]; n=167,gastrointestinal issues
same,HbA1c after imeglimin was added,"[10]; n=167, add-on to two or three OHAs, baseline 9.1±1.8, p=0.004",7.2±1.2
same,FPG after imeglimin was added,"[10]; n=167, add-on to two or three OHAs, baseline 176.61±45.75, p=0.013",108.05±24.79
same,PPG after imeglimin was added,"[10]; n=167, add-on to two or three OHAs, baseline 247.86±68.17, p=0.020",156.49±38.53
CCN1CCC[C@H]1CNC(=O)c1cc(S(N)(=O)=O)ccc1OC [levosulpiride],drug-induced hyperprolactinemia with prolactin levels greater than 100 ng/ml: number of cases,[1],5 cases
same,drug-induced hyperprolactinemia with prolactin levels less than 100 ng/ml: number of cases,[1],1 cases
same,prolactin levels in drug-induced hyperprolactinemia,[1]; statement of the conclusion,> 100 ng/mL
CCCCCCCCCCC[C@@H](C[C@@H]1OC(=O)[C@H]1CCCCCC)OC(=O)[C@H](CC(C)C)NC=O [orlistat],"mean weight loss after 2 months, group 2",[11]; patients with diabetes,6.3 [4.9] %
same,"mean weight loss after 4 months, group 2",[11]; patients with diabetes,8.7 [4.7] %
same,"mean weight loss after 6 months, group 2",[11]; patients with diabetes,12.9 [2.4] %
same,"mean weight loss after 2 months, group 1",[11]; patients without diabetes,7.1 [6.1] %
same,"mean weight loss after 4 months, group 1",[11]; patients without diabetes,14.6 [12.9] %
same,"mean weight loss after 6 months, group 1",[11]; patients without diabetes,16.1 [6.7] %
same,"mean weight loss after 2 months, group 3",[11]; prediabetic patients,6 [2.6] %
same,"mean weight loss after 4 months, group 3",[11]; prediabetic patients,15.5 [15.4] %
same,"mean weight loss after 6 months, group 3",[11]; prediabetic patients,15.8 [6.2] %
same,"diarrhoea, number of patients",[12],7 patients
same,"weight loss, patients with diabetes with a BMI >=30","[12]; sub-group, p=0.045",-1.04 kg
same,"weight loss, patients with diabetes with steatosis","[12]; sub-group, p=0.048",-0.44 kg
same,weight loss compared to baseline,"[12]; thrice daily, 247 completers, mean body weight ~80 kg",-2.92 kg
CC[C@H](C)[C@H](NC(=O)[C@H](Cc1ccccc1)NC(=O)[C@H](CCC(=O)O)NC(=O)[C@H](CCCCNC(=O)COCCOCCNC(=O)COCCOCCNC(=O)CC[C@H](NC(=O)CCCCCCCCCCCCCCCCC(=O)O)C(=O)O)NC(=O)[C@H](C)NC(=O)[C@H](C)NC(=O)[C@H](CCC(N)=O)NC(=O)CNC(=O)[C@H](CCC(=O)O)NC(=O)[C@H](CC(C)C)NC(=O)[C@H](Cc1ccc(O)cc1)NC(=O)[C@H](CO)NC(=O)[C@H](CO)NC(=O)[C@@H](NC(=O)[C@H](CC(=O)O)NC(=O)[C@H](CO)NC(=O)[C@@H](NC(=O)[C@H](Cc1ccccc1)NC(=O)[C@@H](NC(=O)CNC(=O)[C@H](CCC(=O)O)NC(=O)C(C)(C)NC(=O)[C@@H](N)Cc1cnc[nH]1)[C@@H](C)O)[C@@H](C)O)C(C)C)C(=O)N[C@@H](C)C(=O)N[C@@H](Cc1c[nH]c2ccccc12)C(=O)N[C@@H](CC(C)C)C(=O)N[C@H](C(=O)N[C@@H](CCCNC(=N)N)C(=O)NCC(=O)N[C@@H](CCCNC(=N)N)C(=O)NCC(=O)O)C(C)C [semaglutide],patients rating strongly agree or agree for adverse event: diarrhoea,[13],91.3%
same,patients rating strongly agree or agree for adverse event: loss of appetite,[13],87.4%
same,patients rating strongly agree or agree for adverse event: nausea,[13],93.5%
nivolumab,immune-related adverse events diagnosed,[14],checkpoint inhibitor induced diabetes mellitus (CPI-DM) and central adrenal insufficiency
same,patients with isolated thyroid dysfunction on the drug,[15],five
rHGH: recombinant growth hormone injection,catchup growth,"[16]; 0.18mg/kg/week, 6 months",7 cm
same,growth thereafter at higher doses,"[16]; 0.3mg/kg/week, undiagnosed Crohn's disease",height remained static

# From publication PMC10870986 (Indian Journal of Endocrinology and Metabolism, 2023)
